Test results as given in ChEMBL document CHEMBL1122417, “Synthesis of 3-hydroxy-3-cyclohexylbutyric acid derivatives. 1. Cyclic homologues of 3-hydroxy-3-methylglutaric acid” (1983).

How the values were obtained:
Type in all cases: functional
Rattus norvegicus [1] = species: Rattus norvegicus; assay: Percent inhibition of [14C]acetate incorporation into cholesterol, after incubation with rat liver slices, at a concentration of 0.005 M
Method in brief: (§1)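 Rat liver slices (250 mg) were incubated with and without compound in 4 mL Krebs-Ringer bicarbonate buffer, pH 7.4, containing 4 mM [2-14C]acetate and flushed with 95% O2-5% CO2. 14C incorporation into CO2, long-chain fatty acids and cholesterol was measured and compared against incubations without compound. Values are arithmetic means of three determinations.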

Rattus norvegicus [2] = species: Rattus norvegicus; assay: Percent inhibition of [14C]acetate incorporation into CO2, after incubation with rat liver slices at a concentration of 0.005 M; method in brief: as §1
Rattus norvegicus [3] = species: Rattus norvegicus; assay: Percent inhibition of [14C]acetate incorporation into long-chain fatty acids, after incubation with rat liver slices, at a concentration of 0.005 M; method in brief: as §1
Rattus norvegicus [4] = species: Rattus norvegicus; assay: Percent inhibition of [14C]acetate incorporation into long-chain fatty acids, after incubation with rat liver slices, at a concentration of 0.0005 M; method in brief: as §1
Rattus norvegicus [5] = species: Rattus norvegicus; assay: Percent inhibition of [14C]acetate incorporation into cholesterol, after incubation with rat liver slices, at a concentration of 0.0005 M; method in brief: as §1
Rattus norvegicus [6] = species: Rattus norvegicus; assay: Percent inhibition of [14C]-acetate incorporation into CO2, after incubation with rat liver slices at a concentration of 0.0005 M; method in brief: as §1

SMILES | Inhibition (Rattus norvegicus [1]) [%] | Inhibition (Rattus norvegicus [2]) [%] | Inhibition (Rattus norvegicus [3]) [%] | Inhibition (Rattus norvegicus [4]) [%] | Inhibition (Rattus norvegicus [5]) [%] | Inhibition (Rattus norvegicus [6]) [%]
CC1(CC(=O)O)OC(=O)[C@@H]2CCCC[C@H]21 (some centres undefined) | 42 | 37 | 67 | – | – | –
CCC1(C)OC(=O)c2ccccc21 (centres undefined) | 99 | 86 | 99 | 29 | 22 | <10
CC1(CC(=O)O)OC(=O)C2=C1CCCC2 (centres undefined) | 63 | 45 | 83 | – | – | –
CC1(CC(=O)O)OC(=O)c2ccccc21 (centres undefined) | 48 | <10 | 54 | – | – | –
CCC1(C)OC(=O)C2=C1CCCC2 (centres undefined) | 81 | 63 | 81 | – | – | –
CC1(CC(=O)O)OC(=O)[C@H]2CCCC[C@H]21 (some centres undefined) | 30 | 23 | 34 | – | – | –
CC(O)(CC(=O)O)CC(=O)O [MEGLUTOL] | 12 | <10 | <10 | – | – | –
